From ChEMBL document CHEMBL4602714, “Strategic Incorporation of Polarity in Heme-Displacing Inhibitors of Indoleamine-2,3-dioxygenase-1 (IDO1)” (ACS Med Chem Lett, 2020)

Assays:
[1] = Unbound intrinsic clearance in rat hepatocytes incubated for 120 mins by LC-MS/MS analysis; assay type: ADME, cell-based, Hepatocyte; conditions: 2 h
[2] = Intrinsic clearance in Wistar Han rat at 0.05 mg/kg, iv administered using cassette dosing by LC-MS/MS analysis; assay type: ADME, organism-based; conditions: in vivo
Summary of the method: (§1)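 Rat cassette PK: single IV dose of 0.05 mg/kg at 1 mL/kg, vehicle DMSO/PEG400/H2O 20/60/20, animals fasted. Reported values are the geometric mean of n = 2 or more.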

[3] = Unbound volume of distribution in Wistar Han rat at 0.05 mg/kg, iv administered using cassette dosing by LC-MS/MS analysis; assay type: ADME, organism-based; conditions: in vivo; summary of the method: as §1
[4] = Unbound intrinsic clearance in human hepatocytes incubated for 120 mins by LC-MS/MS analysis; assay type: ADME, cell-based, Hepatocyte; conditions: 2 h
[5] = MRT in Wistar Han rat at 0.05 mg/kg, iv administered using cassette dosing by LC-MS/MS analysis; assay type: ADME, organism-based; conditions: in vivo; summary of the method: as §1
[6] = Intrinsic clearance in Wistar Han rat at 0.5 mg/kg, iv or 1 mg/kg, po by LC-MS/MS analysis; assay type: ADME, organism-based; conditions: in vivo
Summary of the method: (§2)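 Rat 2 × 2 PK: IV arm at 0.5 mg/kg (1 mL/kg) and PO arm at 1 mg/kg (2 mL/kg), both in DMSO/PEG400/H2O 20/60/20. Reported values are the geometric mean of n = 2 or more.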

[7] = MRT in Wistar Han rat at 0.5 mg/kg, iv or 1 mg/kg, po by LC-MS/MS analysis; assay type: ADME, organism-based; conditions: in vivo; summary of the method: as §2
[8] = Unbound volume of distribution in Wistar Han rat at 0.5 mg/kg, iv or 1 mg/kg, po by LC-MS/MS analysis; assay type: ADME, organism-based; conditions: in vivo; summary of the method: as §2
[9] = Drug metabolism in human hepatocytes assessed as oxidation of n-propyl group with aryl amide bond cleavage at 30 uM incubated up to 90 mins in presence of NADPH by MetID based LC/MS analysis; assay type: ADME, cell-based, Hepatocyte; conditions: 1.5 h
[10] = Drug metabolism in rat liver microsomes assessed as oxidation of n-propyl group at 30 uM incubated up to 45 mins in presence of NADPH by MetID based LC/MS analysis; assay type: ADME, Microsome; conditions: 0.75 h
[11] = Drug metabolism in human liver microsomes assessed as oxidation of n-propyl group at 30 uM incubated up to 45 mins in presence of NADPH by MetID based LC/MS analysis; assay type: ADME, Microsome; conditions: 0.75 h
[12] = Clearance in Wistar Han rat at 0.05 mg/kg, iv administered using cassette dosing by LC-MS/MS analysis; assay type: ADME, organism-based; conditions: in vivo; summary of the method: as §1
[13] = Volume of distribution in Wistar Han rat at 0.05 mg/kg, iv administered using cassette dosing by LC-MS/MS analysis; assay type: ADME, organism-based; conditions: in vivo; summary of the method: as §1
[14] = Unbound clearance in Wistar Han rat at 0.05 mg/kg, iv administered using cassette dosing by LC-MS/MS analysis; assay type: ADME, organism-based; conditions: in vivo; summary of the method: as §1

CL free [1] [mL/min/kg] | CL [2] [mL/min/kg] | Vdu [3] [L/kg] | CL free [4] [mL/min/kg] | MRT [5] [h] | also measured | SMILES
< 280 | 590 | 99 | 350 | 3.2 | – | O=C(Nc1ccc([C@]2(C(=O)Nc3ccc(F)cc3)C[C@@H](O)C2)cc1)c1cccc(Cl)c1
830 | – | – | 1300 | – | CL [6]: 4500 mL/min/kg; MRT [7]: 5 h; Vdu [8]: 2200 L/kg | O=C(Nc1ccc(C2(C(=O)Nc3ccc(F)cc3)CCC2)cn1)c1cccc(Cl)c1
2000 | 6000 | 1100 | 2000 | 4.3 | – | O=C(Nc1ccc(C2(C(=O)Nc3ccc(F)cc3)CCC2)cc1)c1cccc(Cl)c1
6200 | – | – | 560 | – | – | CCCNC(=O)C1(c2ccc(NC(=O)c3ccc(F)c(C)c3)cc2)CCC1
7200 | – | 180 | 870 | 0.7 | Drug metabolism [9]: Metabolite_Detected; Drug metabolism [10]: Metabolite_Detected; Drug metabolism [11]: Metabolite_Detected; clearance [12]: 110 mL/min/kg; Vd [13]: 4.9 L/kg; CL free [14]: 4100 mL/min/kg | CCCNC(=O)C1(c2ccc(NC(=O)c3cccc(Cl)c3)cc2)CCC1
1700 | – | – | 390 | – | – | O=C(Nc1ccc(C2(C(=O)NC3CCOCC3)CCC2)cc1)c1cccc(Cl)c1
250 | 1600 | 420 | 420 | 4.8 | – | O=C(Nc1ccc(C2(C(=O)Nc3ccc(F)cc3)COC2)cc1)c1cccc(Cl)c1
< 84 | – | – | < 44 | 3.2 | – | O=C(Nc1ccc(C2(C(=O)Nc3ccc(F)cc3)COC2)nc1)c1cccc(Cl)c1
500 | – | – | 1900 | – | – | O=C(Nc1ccc(C2(C(=O)Nc3ccc(Cl)nc3)CCC2)cc1)c1cccc(Cl)c1
